Laboratory results: ChEMBL document CHEMBL1800061 (J Med Chem, 2010)
Values after ≈ are worked out from the molar mass of the structure shown. Active and inactive are the calls of the source. The calls are words filed in the database; no cut-off is given here.

What was measured:
CDK6/cyclin D1 = CDK6/cyclin D1 (Homo sapiens, UniProt Q00534); assay: Inhibition of CDK6/cyclinD1 assessed as amount of ATP […] by luciferase activity based PKLight assay; type: protein-complex assay
How it was run: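 Purified recombinant CDK4/cycD1, CDK6/CycD1, CDK7/CycH/MAT1 or CDK9/CycT run with the supplier's substrate peptides under the manufacturer's protocol. Inhibition was read as ATP left at the end of the reaction, measured by luciferase luminescence (PKLight).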

MCF7 = assay: Antiproliferative activity against human MCF7 cells after 72 hrs by sulforhodamine B assay; type: functional; conditions: MCF7, 72 h
How it was run: (§1)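 Cell lines were grown in DMEM with 10% FCS and treated with increasing concentrations for 72 h. Growth was read by sulforhodamine B staining and GI50 was derived. Values are means of at least three replicates with SD.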

HepG2 = assay: Antiproliferative activity against human HepG2 cells after 72 hrs by sulforhodamine B assay; type: functional; conditions: HepG2, 72 h; how it was run: as §1
[1] = target: Cyclin-dependent kinase 9 (Homo sapiens) (UniProt P50750); assay: Inhibition of CDK9-mediated phosphorylation at Ser2 in C-terminal domain of RNA polymerase 2 in human HCT116 cells after 24 hrs by immunoblotting analysis; type: cell-based; conditions: HCT-116
Cyclin-dependent kinase 9 (Homo sapiens), sequence (P50750 whole entry, the tested form may be a part): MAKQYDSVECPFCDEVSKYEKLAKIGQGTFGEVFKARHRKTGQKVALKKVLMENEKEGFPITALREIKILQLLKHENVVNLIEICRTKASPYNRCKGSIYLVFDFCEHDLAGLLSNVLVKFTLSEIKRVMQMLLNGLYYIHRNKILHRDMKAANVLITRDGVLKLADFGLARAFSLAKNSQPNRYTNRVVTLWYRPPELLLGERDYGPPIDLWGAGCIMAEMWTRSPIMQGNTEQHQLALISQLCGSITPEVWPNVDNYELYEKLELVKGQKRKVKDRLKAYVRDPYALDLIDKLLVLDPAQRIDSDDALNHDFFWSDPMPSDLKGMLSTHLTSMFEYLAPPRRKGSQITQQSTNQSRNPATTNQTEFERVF
How it was run: (§2)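 HCT116 colon cancer cells were kept in DMEM with 10% FCS. Cells (8×10^5) were plated, dosed 24 h later, and exposed for 4 or 24 h. Whole-cell lysates were made in RIPA buffer with phosphatase and protease inhibitor cocktails and normalised by BCA protein assay. They were immunoblotted for phospho-sites, total proteins and cyclins.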

[2] = target: Cyclin-dependent kinase 4 (Homo sapiens) (UniProt P11802); assay: Inhibition of CDK4-mediated phosphorylation of RB protein in human HCT116 cells after 4 hrs by immunoblotting analysis; type: cell-based; conditions: HCT-116; how it was run: as §2
Cyclin-dependent kinase 4 (Homo sapiens), sequence (P11802 whole entry): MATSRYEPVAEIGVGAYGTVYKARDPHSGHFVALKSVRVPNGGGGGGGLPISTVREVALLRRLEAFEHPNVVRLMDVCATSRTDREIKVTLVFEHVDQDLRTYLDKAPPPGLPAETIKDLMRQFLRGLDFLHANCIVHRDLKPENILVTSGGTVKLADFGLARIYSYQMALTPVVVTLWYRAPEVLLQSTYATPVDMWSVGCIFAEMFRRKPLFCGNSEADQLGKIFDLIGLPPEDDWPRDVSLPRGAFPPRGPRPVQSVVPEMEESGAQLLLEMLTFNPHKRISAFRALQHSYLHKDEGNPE

[3] = target: G1/S-specific cyclin-D1 (Homo sapiens) (UniProt P24385); assay: Inhibition of cyclin D1-mediated phosphorylation of RB protein in human HCT116 cells after 4 hrs by immunoblotting analysis; type: cell-based; conditions: HCT-116
G1/S-specific cyclin-D1 (Homo sapiens), sequence (P24385 whole entry): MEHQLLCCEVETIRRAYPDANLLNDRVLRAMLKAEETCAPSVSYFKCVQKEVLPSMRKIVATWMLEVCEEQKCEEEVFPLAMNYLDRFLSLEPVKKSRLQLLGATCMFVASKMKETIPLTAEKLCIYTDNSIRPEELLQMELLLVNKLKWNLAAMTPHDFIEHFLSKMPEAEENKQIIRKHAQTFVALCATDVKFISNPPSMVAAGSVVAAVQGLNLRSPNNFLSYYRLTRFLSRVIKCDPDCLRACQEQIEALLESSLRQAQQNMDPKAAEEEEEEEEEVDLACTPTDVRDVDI
How it was run: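 HCT116 cells grown in DMEM with 10% FCS were plated at 8×10^5 per dish and treated after 24 h with compound in DMSO. Lysis was done 4 h later in RIPA buffer with phosphatase and protease inhibitor cocktails, and protein was quantified by BCA. Whole-cell lysates were immunoblotted for phospho-RB (Ser-780, Ser-795, Ser-801, Ser-807/811, Thr-821) and RNA polymerase II CTD Ser-2.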

[4] = target: G2/mitotic-specific cyclin-B1 (Homo sapiens) (UniProt P14635); assay: Inhibition of cyclin B-mediated phosphorylation of RNA pol3 in human HCT116 cells after 4 hrs by immunoblotting analysis; type: cell-based; conditions: HCT-116; how it was run: as §2
G2/mitotic-specific cyclin-B1 (Homo sapiens), sequence (P14635 whole entry): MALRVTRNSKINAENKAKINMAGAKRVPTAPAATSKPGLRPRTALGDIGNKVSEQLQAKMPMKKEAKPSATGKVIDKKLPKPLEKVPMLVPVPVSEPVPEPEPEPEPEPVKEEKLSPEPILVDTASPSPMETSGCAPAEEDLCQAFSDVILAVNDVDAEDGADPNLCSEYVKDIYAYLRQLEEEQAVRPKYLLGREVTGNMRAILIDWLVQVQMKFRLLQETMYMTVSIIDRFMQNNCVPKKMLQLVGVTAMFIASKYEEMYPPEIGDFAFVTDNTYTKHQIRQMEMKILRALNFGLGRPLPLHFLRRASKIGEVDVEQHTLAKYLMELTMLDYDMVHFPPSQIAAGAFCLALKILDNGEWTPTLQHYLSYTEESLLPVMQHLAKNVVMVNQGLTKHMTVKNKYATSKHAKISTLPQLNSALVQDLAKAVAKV

[5] = Aqueous solubility of the compound in PBS as pH 7.4; type: physicochemical
[6] = Apparent permeability from apical to basolateral side in […] TC7 cells at 10 umol/L and pH 6.5/7.4; type: ADME, cell-based; conditions: Caco-2, pH 6.5
How it was run: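 A-to-B permeability was measured across TC7 monolayers at pH 6.5/7.4 with a 10 μmol/L test concentration. Recovery was recorded, and propranolol served as the control.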

[7] = Elimination half life in mouse at 10 mg/kg, iv; type: ADME, organism-based; set-up: dose 10 mg/kg, route intravenous; conditions: in vivo, read-out: beta t1/2
How it was run: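 Mice given 10 mg/kg by the ip, iv or oral route. Plasma levels were measured at 8 time points, with 3 animals per route for po and iv. Parameters came from a noncompartmental model. AUCINF was extrapolated to infinity, and bioavailability was calculated from AUCINF. The terminal slope used 3 points.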

[8] = Volume of distribution at steady state in mouse at 10 mg/kg, iv; type: ADME, organism-based; set-up: dose 10 mg/kg, route intravenous; conditions: in vivo, read-out: Vdss
Mus musculus [9] = assay: Inhibition of cyclin-dependent kinase substrate RB phosphorylation at Thr 821 in nude BALB/c mouse PBMC at 25 mg/kg, po measured after 6 hrs by immunostaining and flow cytometric analysis; type: functional
How it was run: (§3)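 Seven-week-old female nu/nu-BALB/c nude mice got a single oral gavage (vehicle 28% PEG300/5% dimethylacetamide/10% HPB cyclodextrin in water). Blood was taken by cardiac puncture at 6 h or 24 h, red cells were lysed, and PBMC were fixed and permeabilized. Cells were stained with Rb, Rb pThr821, PolII or PolII pSer2 antibodies plus an Alexa488 secondary, then read by flow cytometry; n=4 (n=3 at 100 mg/kg).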

[10] = target: Mitogen-activated protein kinase 12 (Homo sapiens) (UniProt P53778); assay: Inhibition of p38-gamma MAPK assessed as residual enzyme activity at 10 uM
[11] = target: Protein kinase C alpha type (Homo sapiens) (UniProt P17252); assay: Inhibition of PKCalpha assessed as residual enzyme activity at 10 uM
Mus musculus [12] = assay: Inhibition of cyclin-dependent kinase substrate […] phosphorylation at Ser2 in nude BALB/c mouse PBMC at 50 to 100 mg/kg, po measured after 6 hrs by immunostaining and flow cytometric analysis; type: organism-based; set-up: dose 50-100 mg/kg, route oral; conditions: in vivo; how it was run: as §3
[13] = target: Maternal embryonic leucine zipper kinase (Homo sapiens) (UniProt Q14680); assay: Inhibition of MELK assessed as residual enzyme activity at 10 uM
[14] = target: Serine/threonine-protein kinase pim-1 (Homo sapiens) (UniProt P11309); assay: Inhibition of PIM1 assessed as residual enzyme activity at 10 uM
Serine/threonine-protein kinase pim-1 (Homo sapiens), sequence (P11309 whole entry, looked up): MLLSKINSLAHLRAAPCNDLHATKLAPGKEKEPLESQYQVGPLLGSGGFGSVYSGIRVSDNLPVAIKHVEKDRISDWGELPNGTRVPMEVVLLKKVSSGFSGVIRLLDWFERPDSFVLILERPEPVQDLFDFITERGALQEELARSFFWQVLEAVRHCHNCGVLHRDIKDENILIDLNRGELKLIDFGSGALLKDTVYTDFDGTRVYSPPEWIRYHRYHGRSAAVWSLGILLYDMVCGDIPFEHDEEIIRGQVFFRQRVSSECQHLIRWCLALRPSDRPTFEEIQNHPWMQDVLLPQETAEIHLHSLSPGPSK

[15] = target: Serine/threonine-protein kinase pim-3 (Homo sapiens) (UniProt Q86V86); assay: Inhibition of PIM3 assessed as residual enzyme activity at 10 uM
[16] = target: Serine/threonine-protein kinase 3 (Homo sapiens) (UniProt Q13188); assay: Inhibition of MST2 assessed as residual enzyme activity at 10 uM
[17] = target: Tyrosine-protein kinase Lck (Homo sapiens) (UniProt P06239); assay: Inhibition of Lck assessed as residual enzyme activity at 10 uM
[18] = target: Serine/threonine-protein kinase TBK1 (Homo sapiens) (UniProt Q9UHD2); assay: Inhibition of TBK1 assessed as residual enzyme activity at 10 uM
Serine/threonine-protein kinase TBK1 (Homo sapiens), sequence (Q9UHD2 whole entry, canonical isoform): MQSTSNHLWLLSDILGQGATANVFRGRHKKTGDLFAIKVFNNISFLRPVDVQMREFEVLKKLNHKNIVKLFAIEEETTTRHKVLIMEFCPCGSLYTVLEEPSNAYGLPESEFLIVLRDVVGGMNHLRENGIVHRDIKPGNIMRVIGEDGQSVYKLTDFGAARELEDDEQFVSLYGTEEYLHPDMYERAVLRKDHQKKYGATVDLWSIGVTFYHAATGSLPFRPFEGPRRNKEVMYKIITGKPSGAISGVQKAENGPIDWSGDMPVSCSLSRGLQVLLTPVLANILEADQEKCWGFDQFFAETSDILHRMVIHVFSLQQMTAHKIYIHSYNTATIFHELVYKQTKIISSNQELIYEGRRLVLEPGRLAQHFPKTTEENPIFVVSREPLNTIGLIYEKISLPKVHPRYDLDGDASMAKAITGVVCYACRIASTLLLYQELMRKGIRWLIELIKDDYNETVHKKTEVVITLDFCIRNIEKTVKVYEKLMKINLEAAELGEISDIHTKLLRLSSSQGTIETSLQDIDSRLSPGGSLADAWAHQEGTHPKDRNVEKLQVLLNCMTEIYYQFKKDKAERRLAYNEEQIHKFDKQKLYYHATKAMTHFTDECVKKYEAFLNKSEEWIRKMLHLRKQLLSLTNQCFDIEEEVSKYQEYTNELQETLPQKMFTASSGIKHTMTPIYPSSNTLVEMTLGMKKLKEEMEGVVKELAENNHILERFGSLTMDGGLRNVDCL

[19] = target: Casein kinase I isoform alpha (Homo sapiens, UniProt P48729); assay: Inhibition of CK1 at 0.1 uM
[20] = target: Mitogen-activated protein kinase 3 (Homo sapiens, UniProt P27361); assay: Inhibition of ERK1 at 0.1 uM
Mitogen-activated protein kinase 3, sequence (P27361 whole entry): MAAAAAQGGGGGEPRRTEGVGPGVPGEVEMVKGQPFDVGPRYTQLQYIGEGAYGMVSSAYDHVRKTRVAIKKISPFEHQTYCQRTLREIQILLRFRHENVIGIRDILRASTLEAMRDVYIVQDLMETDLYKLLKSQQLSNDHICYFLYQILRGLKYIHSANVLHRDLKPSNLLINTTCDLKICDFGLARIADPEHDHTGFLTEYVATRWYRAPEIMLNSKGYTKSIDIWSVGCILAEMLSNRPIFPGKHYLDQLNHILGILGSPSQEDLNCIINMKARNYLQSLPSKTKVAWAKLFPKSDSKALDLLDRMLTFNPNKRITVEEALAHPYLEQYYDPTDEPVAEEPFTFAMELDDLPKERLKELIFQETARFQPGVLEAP

[21] = target: Insulin receptor-related protein (Homo sapiens, UniProt P14616); assay: Inhibition of IRR at 0.1 uM
Insulin receptor-related protein, sequence (P14616 27-742 limits assumed): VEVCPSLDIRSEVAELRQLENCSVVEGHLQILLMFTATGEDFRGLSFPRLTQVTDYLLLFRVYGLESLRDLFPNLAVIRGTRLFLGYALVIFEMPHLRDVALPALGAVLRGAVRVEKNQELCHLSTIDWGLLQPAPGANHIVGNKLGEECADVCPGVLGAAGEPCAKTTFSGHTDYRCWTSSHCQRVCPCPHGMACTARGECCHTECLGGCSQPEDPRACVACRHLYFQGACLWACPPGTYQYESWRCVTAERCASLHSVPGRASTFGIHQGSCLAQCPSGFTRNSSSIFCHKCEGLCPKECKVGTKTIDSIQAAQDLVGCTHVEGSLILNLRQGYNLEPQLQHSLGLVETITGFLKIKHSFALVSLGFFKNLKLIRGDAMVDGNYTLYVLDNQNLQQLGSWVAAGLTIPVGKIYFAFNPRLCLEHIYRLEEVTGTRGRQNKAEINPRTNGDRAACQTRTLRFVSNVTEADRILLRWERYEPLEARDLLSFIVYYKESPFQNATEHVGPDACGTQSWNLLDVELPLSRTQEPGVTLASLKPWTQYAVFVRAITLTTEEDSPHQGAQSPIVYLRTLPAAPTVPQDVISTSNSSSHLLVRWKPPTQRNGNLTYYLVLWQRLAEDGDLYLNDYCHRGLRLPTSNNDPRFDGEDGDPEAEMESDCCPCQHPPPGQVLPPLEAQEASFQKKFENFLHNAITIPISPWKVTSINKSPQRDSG
Insulin receptor-related protein, sequence (P14616 747-1297 limits assumed): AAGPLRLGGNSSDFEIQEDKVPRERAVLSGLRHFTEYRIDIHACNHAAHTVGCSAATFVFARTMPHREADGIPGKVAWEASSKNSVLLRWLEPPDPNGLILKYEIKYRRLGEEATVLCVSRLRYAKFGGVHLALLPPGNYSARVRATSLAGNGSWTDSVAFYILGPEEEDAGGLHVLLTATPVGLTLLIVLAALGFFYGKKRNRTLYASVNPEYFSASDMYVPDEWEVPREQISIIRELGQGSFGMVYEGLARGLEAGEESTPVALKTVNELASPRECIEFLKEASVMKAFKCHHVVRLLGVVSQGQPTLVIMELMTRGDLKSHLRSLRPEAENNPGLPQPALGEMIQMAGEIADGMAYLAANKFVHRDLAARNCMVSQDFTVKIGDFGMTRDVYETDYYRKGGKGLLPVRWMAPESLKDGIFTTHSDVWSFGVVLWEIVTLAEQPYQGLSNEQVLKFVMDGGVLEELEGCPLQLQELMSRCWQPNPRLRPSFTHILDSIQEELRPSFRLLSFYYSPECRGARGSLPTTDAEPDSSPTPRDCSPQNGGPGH

[22] = target: Mitogen-activated protein kinase 15 (Homo sapiens) (UniProt Q8TD08); assay: Inhibition of ERK8 at 10 umol/L
[23] = target: Mitogen-activated protein kinase 15 (Homo sapiens, UniProt Q8TD08); assay: Inhibition of ERK8
[24] = target: Dual specificity tyrosine-phosphorylation-regulated kinase 1A (Homo sapiens, UniProt Q13627); conditions: 0.1 uM

CDK6/cyclin D1, sequence (P24385 whole entry): as the sequence (P24385 whole entry) above
CDK6/cyclin D1, sequence (Q00534 whole entry): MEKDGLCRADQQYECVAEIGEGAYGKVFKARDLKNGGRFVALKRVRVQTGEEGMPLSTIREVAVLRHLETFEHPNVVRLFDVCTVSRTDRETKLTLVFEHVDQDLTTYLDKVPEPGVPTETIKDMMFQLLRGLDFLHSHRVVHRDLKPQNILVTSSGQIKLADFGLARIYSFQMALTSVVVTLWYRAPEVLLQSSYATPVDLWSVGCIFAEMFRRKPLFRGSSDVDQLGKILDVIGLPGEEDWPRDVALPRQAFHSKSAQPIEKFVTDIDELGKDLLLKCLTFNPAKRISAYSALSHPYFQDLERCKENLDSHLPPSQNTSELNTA

For CC(C)c1cnn2c(NCc3ccccc3)cc(N[C@@H](CO)[C@H](O)CO)nc12, the IC50 (CDK6/cyclin D1) was 35500 nM, the GI50 (MCF7) was 300 nM and the GI50 (HepG2) was 1000 nM. For the same compound, the inhibition [1] was “Active”, the inhibition [2] was “inactive” and the inhibition [3] was “inactive”. For the same compound, the inhibition [4] was “inactive”, the solubility [5] was 54 µM (≈ 20.8 µg/mL) and the Papp A→B at 10 µM [6] was 9.7 ×10⁻⁶ cm/s. For the same compound, the half-life [7] was 3.5 h, the Vd [8] was 0.754 L/kg and the inhibition in vivo at 25 mg/kg (Mus musculus [9]) was 60%. For the same compound, the Activity [10] was 112%, the Activity [11] was 96% and the “inhibition (INH)” value (Mus musculus [12]) was “Active”. The Activity [13] was 88%, the Activity [14] was 103% and the Activity [15] was 101%. For the same compound, the Activity [16] was 86%, the Activity [17] was 85% and the Activity [18] was 87%. It also gave an inhibition [19] of under 50%, an inhibition [20] of under 50% and an inhibition [21] of under 50%. It also gave an inhibition [22] of 74%, an IC50 [23] of 330 nM and an inhibition [24] of under 50%.
